# An excerpt weighted towards active compounds, which were near 2.9% of everything screened.
# Apaf-1 inh – human Apaf-1 inhibition; O14727; reconstituted apoptosome caspase-3 activity, DEVD-Rh110 fluorescence; inhibition, % at 20 µM; 330,000 compounds, 0.71% hits; active means inhibition of at least 40% at 20 µM;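 further: plate controls were DMSO wells for no effect and DEVD-CHO caspase inhibitor wells for full effect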
#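 Material: reconstituted apoptosome with Apaf-1, cytochrome c, caspase-9, procaspase-3, dATP / Buffer or medium: pH 7.5 Hepes buffer with CHAPS, BSA, DTT / Also added: cytochrome c with DEVD-Rh110 / Schedule: compound with Apaf-1, dATP, procaspase-3 30 min, then 50 min reaction, room temperature / Technique: rhodamine 110 fluorescence at Ex 480/Em 540 nm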
# SENP8 block-1 – SENP8 (human) protease inhibition; Q96LD8; recombinant SENP8, Nedd8 substrate fluorescence; inhibition, % at 20 µM; 360,000 compounds, 0.64% hits; AID 602440; in the data active means inhibition mostly above about 40%, no sharp cut-off; inactive means mostly below about 27%
# SENP7 inh – blocks the human protease SENP7 | Q9BQF6 | recombinant SENP7, Z-RLRGG-aminoluciferin luminescence, 40 min | inhibition, % at 5 µM | 330,000 compounds, 1.5% hits | AID 434973;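 active means inhibition above about 50% at the single test dose, limit read from the data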;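 further: plate controls were DMSO with enzyme for no effect and no enzyme buffer wells for full effect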
# SENP6 block – inhibitors of human SENP6 protease; 330,000 compounds, 1.8% hits; AID 2599; Q9GZR1; inhibition, % at 10 µM; Recombinant SENP6 catalytic domain, aminoluciferin luminescence;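 active means inhibition above about 50% at the single tested dose, limit read from the data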;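 further: plate controls were DMSO wells with enzyme for no effect and DMSO wells lacking enzyme for full effect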
# Target sequence (Q9GZR1 628-1112 limits assumed): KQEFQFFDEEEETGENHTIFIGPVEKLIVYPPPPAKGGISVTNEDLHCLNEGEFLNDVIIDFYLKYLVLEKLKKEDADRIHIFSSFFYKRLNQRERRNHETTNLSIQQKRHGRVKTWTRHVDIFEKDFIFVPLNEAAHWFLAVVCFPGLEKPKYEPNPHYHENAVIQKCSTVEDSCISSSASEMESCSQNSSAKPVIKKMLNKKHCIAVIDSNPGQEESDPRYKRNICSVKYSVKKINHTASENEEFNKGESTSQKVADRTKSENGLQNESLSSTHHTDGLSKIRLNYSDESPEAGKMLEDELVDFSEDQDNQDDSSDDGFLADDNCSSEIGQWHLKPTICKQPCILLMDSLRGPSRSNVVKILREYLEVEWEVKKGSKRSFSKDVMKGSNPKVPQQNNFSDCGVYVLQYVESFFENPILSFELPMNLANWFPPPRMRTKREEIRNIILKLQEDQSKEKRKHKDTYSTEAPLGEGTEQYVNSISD
# SENP1 FRET inh – SENP1 (human) catalytic domain inhibition. inhibition, % at 10 µM. 360,000 compounds, 0.21% hits. Q9P0U3. recombinant SENP1 catalytic domain, CyPet-SUMO1-YPet FRET cleavage;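 active means inhibition at least 30% at 10 µM, raw YFP signal under a set limit, fluorescence ratio 0.5 to 1.5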;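 further: 0% = enzyme with DMSO and 100% = no enzyme wells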
#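 Assay system: hSENP1 catalytic domain, recombinant. Amount: SENP1 enzyme, 20 pM final. Schedule: 50 min reaction, RT, dark. Technique: FRET, CFP and YFP emission. Control set: no-enzyme wells low, DMSO-plus-enzyme wells high control.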
# SENP8 block-2 – blocks the human protease SENP8; Q96LD8; purified SENP8, Z-RLRGG-aminoluciferin cleavage, luminescence; inhibition, % at 10 µM; 330,000 compounds, 1.2% hits; in the data active means inhibition above about 50%
# SENP8 inh conf – SENP8 (human) inhibition, single concentration confirmation; shares compounds with SENP8 block-1; purified SENP8, Nedd8-AMC/pro-Nedd8 cleavage fluorescence, 30 min; inhibition, % at 25 µM; 1,400 compounds, 15% hits; AID 624319; in the data active means inhibition mostly above about 39%, no sharp cut-off; inactive means mostly below about 34%
# Starred values were filed as active, the others as inactive; . = no result given.
SMILES,Apaf-1 inh,SENP8 block-1,SENP7 inh,SENP6 block,SENP1 FRET inh,SENP8 block-2,SENP8 inh conf
COc1ccc(C2c3[nH]c4ccccc4c3C[C@H]3C(=O)N(c4ccccc4C(=O)N4CCC[C@H]4C(=O)O)C(=O)N23)cc1 (stereo partly specified),-3,42*,-2,-2,-47,3,2
CC(C)[C@H](NC(=O)N1c2ccccc2NC(=O)[C@@H]1C(C)C)C(=O)N1CCC(C(=O)O)CC1,6,45*,4,8,3,6,-4
O=[N+]([O-])c1ccccc1N=Nc1ccc(O)cc1,3,34,2,33,2,15,.
Cc1nn(-c2ccccc2)c(N2CCCC2)c1/C=N/Nc1ccc(S(=O)(=O)Nc2ccccc2)cc1[N+](=O)[O-],-4,64*,3,4,4,2,13
O=C1CC(=O)N(c2ccccc2)c2ccccc21,7,10,1,2,0,1,.
O=c1ccn([C@@H]2O[C@H](CNCc3cccn3-c3nccs3)[C@@H](O)[C@H]2O)c(=O)[nH]1,.,34,.,.,-1,.,.
C[C@@H]1CN([C@@H](C)CO)S(=O)(=O)c2ccc(C#CC(C)(C)O)cc2O[C@H]1CN(C)C(=O)C1CCCCC1,.,-2,.,.,3,.,.
Cc1ccc(NNC(=O)c2c(C)noc2C)cc1Cl,-13,54*,-5,-3,0,-4,17
O=C(CC(=O)c1ccccc1)Nc1cccc([N+](=O)[O-])c1,.,6,.,.,-2,.,.
c1ccc(-c2csc(Nc3cccnc3)n2)nc1,5,-14,-8,-7,2,-7,.
Cc1nn(Cc2ccccc2Cl)c(C)c1C(=O)NCc1ccco1,-7,8,2,-2,-1,0,.
CC1(C)[N+]([O-])=C2C(=[N+]([O-])C1(C)C)c1ccccc1/C2=N\O,6,48*,-6,-20,1,-4,17
O=C(c1ccc(Cl)cc1)N1CCN(c2ccc([N+](=O)[O-])c(NCc3cccnc3)c2)CC1,20,46*,-3,-9,4,5,18
Cc1ccc(-c2cc(-c3ccc(C)cc3O)[nH]n2)cc1,11,19,13,45,2,12,.
N#CC1(CCCN2CCCCC2)c2ccccc2CCc2ccccc21,-7,41*,2,-11,0,0,23
CC(C)NC(=O)CN1CCN(C(c2ccnc3ccccc23)c2nnnn2-c2ccc3c(c2)OCCO3)CC1 (stereo unspecified),.,-11,.,.,-2,.,.
CCN(CC)C(=O)Cc1ccccc1,-12,42*,-6,-22,1,0,14
O=C(Cc1cccs1)N[C@@H]1c2ccccc2CC[C@@H]1OCc1ccccc1,20,4,6,.,2,.,.
COc1ccc(Nc2nc(NN)nc(C)c2[N+](=O)[O-])cc1,12,60*,6,-5,4,1,14
Clc1nssc1=Nc1ccc(Br)cc1,.,44*,.,.,1,.,12
CCOc1ccc(S(=O)(=O)Nc2ccc(C(=O)N/N=C/c3c(C)nn(-c4ccccc4)c3N3CCCC3)cc2)cc1,9,-116,-8,-3,2,-8,.
Cc1ccc(C)c(-n2nnc3ccccc3c2=O)c1,.,-10,.,.,3,.,.
C[C@@H](NC(=O)[C@@H]1CCCN1C(=O)[C@@H]1CCCN1C(=O)c1cccc2ccccc12)c1ccccc1,.,18,.,.,1,.,.
CNC(=O)N(c1ccccc1)c1ccccc1,7,43*,-7,-18,0,-15,12
CCOC(=O)C1(C)C=C(Nc2ccc(O)cc2)C(=O)N1c1ccc(O)cc1 (stereo unspecified),16,61*,13,4,10,-2,16
CCCc1nc2c(C)cc(Br)cn2c1Cc1cccc(F)c1,.,-4,.,.,-5,.,.
COc1ccc(C(=O)NC(C)Cc2c[nH]c3ccccc23)cc1 (stereo unspecified),.,8,.,.,1,.,.
Cc1nn(CC#N)c(=O)n1-c1ccc(C(C)C)cc1,-3,41*,-12,-5,1,-6,17
CC(=O)c1cccc(NC(=O)C2CCCN2S(=O)(=O)c2cccs2)c1 (stereo unspecified),.,41*,.,.,1,.,17

# Bioassay records from PubChem.
